Residue numbers refer to the chain shown, from its start.
How the values were obtained:
Type in all cases: cell-based
mTRPV3 H426A = target: T1, mTRPV3 H426A (Mus musculus, UniProt Q8K424, H426A); assay: whole-cell patch-clamp of mTRPV3 H426A mutant in HEK293 cells; conditions: compound 100 µmol/L; carvacrol 300 μmol/L
T1 sequence (Q8K424 1-791 H426A): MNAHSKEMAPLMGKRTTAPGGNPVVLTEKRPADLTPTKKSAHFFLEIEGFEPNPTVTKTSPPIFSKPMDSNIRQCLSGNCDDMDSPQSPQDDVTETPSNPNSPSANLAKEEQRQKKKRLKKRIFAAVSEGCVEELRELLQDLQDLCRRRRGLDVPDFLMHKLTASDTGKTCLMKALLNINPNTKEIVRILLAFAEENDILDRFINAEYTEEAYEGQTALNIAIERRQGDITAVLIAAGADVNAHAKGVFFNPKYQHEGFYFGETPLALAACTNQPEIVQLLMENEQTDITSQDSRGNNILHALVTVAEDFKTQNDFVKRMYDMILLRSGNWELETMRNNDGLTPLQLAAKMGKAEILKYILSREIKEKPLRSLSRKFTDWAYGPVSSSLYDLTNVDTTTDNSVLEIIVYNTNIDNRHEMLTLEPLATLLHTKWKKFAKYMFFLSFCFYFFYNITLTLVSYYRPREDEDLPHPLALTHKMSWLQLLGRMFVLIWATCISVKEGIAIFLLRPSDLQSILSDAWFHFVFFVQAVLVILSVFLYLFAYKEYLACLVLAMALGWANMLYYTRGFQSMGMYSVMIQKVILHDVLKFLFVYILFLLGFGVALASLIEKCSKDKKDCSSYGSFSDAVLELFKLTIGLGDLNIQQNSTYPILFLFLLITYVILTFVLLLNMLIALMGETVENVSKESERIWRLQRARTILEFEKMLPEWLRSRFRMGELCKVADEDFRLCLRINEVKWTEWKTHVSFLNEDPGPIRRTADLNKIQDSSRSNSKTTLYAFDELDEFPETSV
How it was run: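 The sequence-confirmed site-directed mTRPV3 mutant was transiently expressed in HEK293 cells, and EGFP-positive cells were recorded whole-cell 18 h post-transfection. Cells were held at 0 mV with 500-ms ramps from −100 to +100 mV every 2 s, at 22–24 °C. Compounds were diluted in perfusion solution.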

hTRPV1 = hTRPV1 (Homo sapiens, UniProt Q8NER1); assay: whole-cell patch-clamp of TRPV1 currents in HEK293 cells; conditions: compound 50 μmol/L; current induced by capsaicin 1 μmol/L
How it was run: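 Human channel cDNAs were transiently transfected into HEK293 cells with Lipofectamine 2000. EGFP-positive cells were recorded whole-cell 18 h later at 22–24 °C with ~4.0 MΩ fire-polished pipettes. Cells were held at 0 mV with 500-ms ramps from −100 to +100 mV every 2 s. Test compound in perfusion solution was co-applied with agonist, and average current inhibition was summarised; n = 4–6.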

mTRPV3 F666A = target: T2, mTRPV3 F666A (Mus musculus, UniProt Q8K424, F666A); assay: whole-cell patch-clamp of mTRPV3 F666A mutant in HEK293 cells; conditions: compound 50 μmol/L; 2-APB; compared with WT mTRPV3
T2 sequence (Q8K424 1-791 F666A): T1 sequence (Q8K424 1-791 H426A) with A426H, F666A
How it was run: (§1)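 Mouse Trpv3 point mutants were made by site-directed mutagenesis, sequence-verified, and transiently expressed in HEK293 cells alongside wild-type mTRPV3. Whole-cell ramp recordings (−100 to +100 mV, 500 ms, holding 0 mV) were made at 22–24 °C. Currents were activated by 2-APB, and inhibition by 50 μmol/L test compound in the presence of 2-APB was compared with wild type; n = 3–8.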

mTRPV3 T665A = target: T3, mTRPV3 T665A (Mus musculus, UniProt Q8K424, T665A); assay: whole-cell patch-clamp of mTRPV3 T665A mutant in HEK293 cells; conditions: compound 50 μmol/L; 2-APB; compared with WT mTRPV3
T3 sequence (Q8K424 1-791 T665A): T1 sequence (Q8K424 1-791 H426A) with A426H, T665A
How it was run: as §1

Chain of hTRPV1 (Q8NER1 whole entry, the tested form may be a part): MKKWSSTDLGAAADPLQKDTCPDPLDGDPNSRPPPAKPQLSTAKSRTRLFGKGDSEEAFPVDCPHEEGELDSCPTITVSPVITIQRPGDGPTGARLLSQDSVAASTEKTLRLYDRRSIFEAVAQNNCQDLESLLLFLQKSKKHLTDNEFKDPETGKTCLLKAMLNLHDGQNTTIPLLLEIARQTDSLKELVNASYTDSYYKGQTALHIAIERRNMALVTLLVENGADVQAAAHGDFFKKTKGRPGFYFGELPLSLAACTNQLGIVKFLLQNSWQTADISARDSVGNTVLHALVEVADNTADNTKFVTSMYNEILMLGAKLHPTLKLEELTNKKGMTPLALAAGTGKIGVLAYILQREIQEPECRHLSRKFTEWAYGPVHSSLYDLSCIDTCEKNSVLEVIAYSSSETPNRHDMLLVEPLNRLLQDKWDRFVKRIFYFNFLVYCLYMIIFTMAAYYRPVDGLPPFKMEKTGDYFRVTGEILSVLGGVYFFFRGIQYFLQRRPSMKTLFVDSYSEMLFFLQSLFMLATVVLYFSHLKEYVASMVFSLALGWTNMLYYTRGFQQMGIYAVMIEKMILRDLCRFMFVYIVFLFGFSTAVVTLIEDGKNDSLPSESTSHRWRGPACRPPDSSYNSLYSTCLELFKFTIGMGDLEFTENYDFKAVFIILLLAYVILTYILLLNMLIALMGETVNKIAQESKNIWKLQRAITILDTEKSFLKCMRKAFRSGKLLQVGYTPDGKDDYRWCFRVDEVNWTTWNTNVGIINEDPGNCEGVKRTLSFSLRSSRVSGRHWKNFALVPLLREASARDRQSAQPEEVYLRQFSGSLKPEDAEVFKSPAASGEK

SMILES	inhibition of carvacrol-mediated H426A mutant currents (mTRPV3 H426A)	inhibition of TRPV1 currents (hTRPV1)	effect of mutation on compound-induced inhibition of mTRPV3 currents (mTRPV3 F666A)	effect of mutation on compound-induced inhibition of mTRPV3 currents (mTRPV3 T665A)
O=C(/C=C/c1ccc(O)c(O)c1)O[C@@H]1[C@H](O)C[C@@](O)(C(=O)O)C[C@H]1OC(=O)/C=C/c1ccc(O)c(O)c1 [IAB, isochlorogenic acid B]	markedly inhibited	no obvious inhibition	markedly reduced	no obvious effect
O=C(/C=C/c1ccc(O)c(O)c1)O[C@@H]1C[C@](O)(C(=O)O)C[C@@H](OC(=O)/C=C/c2ccc(O)c(O)c2)[C@H]1O [IAA, isochlorogenic acid A]	markedly inhibited	no obvious inhibition	markedly reduced	no obvious effect

From paper PMC8897028 (Acta Pharmaceutica Sinica. B, 2021)
